High-throughput results (PubChem)
A selection: hits, their analogues and other compounds. The true share with any hit is near 1.7%.
LMPTP block: blocks human LMPTP phosphatase; P24666; recombinant LMPTP-A, OMFP fluorogenic substrate, fluorescence intensity; inhibition, % at 20 µM; 360,000 tested, 0.22% active;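 active = compounds that cut the enzyme signal by at least half of the control window in the single-dose screen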;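 note: plate controls were DMSO wells with enzyme plus substrate for no effect and substrate without enzyme for full effect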
Target sequence (P24666 whole entry, looked up): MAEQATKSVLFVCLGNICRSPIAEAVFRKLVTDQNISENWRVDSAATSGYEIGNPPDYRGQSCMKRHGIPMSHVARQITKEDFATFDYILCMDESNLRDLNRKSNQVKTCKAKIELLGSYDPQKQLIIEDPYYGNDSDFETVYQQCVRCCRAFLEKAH
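Test system: LMPTP-A, protein tyrosine phosphatase of low molecular weight; Input: 0.625 nM enzyme; Incubation: 50 min dark incubation at room temperature; Signal: endpoint fluorescence intensity from OMFP dephosphorylation; Read-out basis: % inhibition versus control wells.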
SUMO1-SIM PPI: alters human SUMO1 binding to SIM partners; P63165; SUMO1 binding to a labelled peptide, TR-FRET, 1 h; inhibition, % at 20 µM; 360,000 tested, 0.33% active; AID 602429; in the data active = inhibition above about 37%
Target sequence (P63165 whole entry, looked up): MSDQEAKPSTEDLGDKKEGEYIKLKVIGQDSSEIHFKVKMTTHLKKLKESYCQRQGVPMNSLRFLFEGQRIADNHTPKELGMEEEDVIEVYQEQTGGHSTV
DNMT1 inh: inhibitors of human DNMT1 | P26358 | inhibition (reported as % activation of signal), % at 10 µM | 360,000 tested, 0.83% active | DNMT1 molecular beacon, Hinp1I cleavage, fluorescence; in the data active = inhibition above about 50%
STEP inh: inhibitors of human striatal-enriched phosphatase STEP. P54829. recombinant STEP, OMFP fluorogenic substrate, fluorescence. inhibition, % at 20 µM. 360,000 tested, 0.25% active;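 active = inhibition at 20 µM, scaled per plate between control wells, above about 37%, limit read from the data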;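 note: 0% = DMSO with enzyme and substrate and 100% = substrate only without enzyme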
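material = STEP tyrosine phosphatase | reagent = fluorogenic phosphatase substrate OMFP at 25 µM final | doses = single compound dose of 20 µM, 1% DMSO final | schedule = 20 min reaction, room temperature, in the dark | measured by = fluorescence, 480/540 nm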
Scp-1 inhibitor: inhibitors of human Scp-1 phosphatase. 340,000 tested, 0.88% active. inhibition, % at 20 µM. AID 493091. Recombinant Scp1, phosphopeptide, malachite green phosphate absorbance. Q9GZU7;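 active = inhibition above about 50% at 20 µM, limit read from the data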;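 note: plate controls were DMSO wells with enzyme for no effect and wells lacking enzyme for full effect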
Target sequence (Q9GZU7 76-261 limits assumed): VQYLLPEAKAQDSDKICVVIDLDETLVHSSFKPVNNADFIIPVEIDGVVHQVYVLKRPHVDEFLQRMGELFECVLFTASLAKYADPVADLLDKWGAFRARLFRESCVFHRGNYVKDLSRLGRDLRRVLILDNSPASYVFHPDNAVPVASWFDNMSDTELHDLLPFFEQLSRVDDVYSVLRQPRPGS
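Assay system: SCP-1 catalytic fragment, aa 76-261 | Buffer or medium: Tris acetate buffer pH 5.5 with MgCl2 and Tween-20 | Compound: One concentration, 20 µM, with 1.0% DMSO | Also added: Phospho 17-mer peptide substrate | Signal: Absorbance at 630 nm | Incubation: 45 min enzyme reaction at room temperature | Measure: % inhibition of SCP-1 phosphate liberation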
* marks the source's active call; other numbers are inactive results; x = not tested or not shown; + = active, no number; ! = a repeat was not active.

SMILES	LMPTP block	SUMO1-SIM PPI	DNMT1 inh	STEP inh	Scp-1 inhibitor
NC(CSC(c1ccccc1)(c1ccccc1)c1cccc2ccccc12)C(=O)O (stereo unspecified)	3	0	69*	3	2
CCc1cc(C(=O)N2CCN(C(=O)c3ccco3)CC2)sc1C	0	9	-2	-3	-6
O=C(Nc1cccc(O)c1)c1c(O)c2ccccc2[nH]c1=O	0	-1	-7	-2	-6
Cc1cc(NC(=O)CNCC(c2ccccc2)N(C)C)c([N+](=O)[O-])cc1C (stereo unspecified)	-1	-23	-5	-2	-2
CC(C)NC(=O)CSc1nnc2sc3ccccc3n12	0	2	7	0	7
O=[N+]([O-])c1ccc(-c2ccc(/C=N/Nc3nc(N4CCCC4)nc(N4CCCC4)n3)o2)cc1	10	-11	0	10	3
CCN1C(=O)[C@H]2[C@@H](c3ccc(C)cc3)N[C@]3(CCCN(CCC(C)C)C3=O)[C@H]2C1=O	-1	1	0	-2	x
Cn1nc(C(F)(F)F)c(C(=O)Nc2ccc(Cl)cc2)c1Cl	-1	41*	3	-5	3
Cc1cccc(/C=N\NC(=O)c2ccc(Cl)cc2)c1O	41	0	6	16	95*
O=S(=O)(O)c1ccc(O)c2cc(Nc3ccccc3)ccc12	96*	120*	96*	99*	96*
CCOC(=O)N1CCC(NC(=O)c2ccccc2C(=O)O)CC1	-2	43*	1	-1	-1
Nc1c(CNCc2nnn(Cc3ccccc3)c2N)nnn1Cc1ccccc1	0	0	0	-3	x
CC(C)CCNC(=O)NC(=O)COC(=O)c1cc(S(=O)(=O)N2CCOCC2)ccc1N1CCCCC1	0	45*	-2	4	14
CC(C)NC(=O)C(=O)Nc1ccc2c(c1)N(S(=O)(=O)c1cccs1)CCC2	0	-3	-4	-1	-12
O=C(O)CSc1ncnc2sc(-c3ccccc3)cc12	0	-12	-1	-3	0
O=c1cc(-c2ccc(O)c(O)c2)oc2cc(O[C@@H]3O[C@H](CO)[C@@H](O)[C@H](O)[C@H]3O)cc(O)c12	1	-16	52*	2	-2
C/C(=N\NS(=O)(=O)c1ccc(Cl)c([N+](=O)[O-])c1)c1cc2ccccc2o1	60*	-4	8	-2	-13
c1ccc(CN2CCC(Nc3nc(-c4ccccc4)nc4ccccc34)CC2)cc1	80*	3	15	0	-4
O=C(CSc1ccc2ccccc2n1)NCCCN1CCCC1=O	0	6	0	-4	-2
Cc1nn(-c2ccc(C(=O)NCC(c3ccco3)N3CCCC3)cc2)c(C)c1Cl (stereo unspecified)	1	-1	2	2	-9
O=C(CCN1C(=O)/C(=C\C=C\c2ccccc2)SC1=S)Nc1ccc(C(=O)O)cc1	83*	0	17	87*	88*
CCn1cc(C(=O)O)c(=O)c2cc(F)c(N3CCN(C(=S)NC(=O)c4ccc(Br)cc4)CC3)cc21	61*	25	-2	3	-7
O=C(O)c1ccc2c(c1)[C@@H]1C=CC[C@@H]1[C@H](c1ccccn1)N2	2	34	111*	31	47
COc1ccc(Cl)cc1S(=O)(=O)N1CCC(C(=O)NCC2CCCO2)CC1 (stereo unspecified)	0	-4	2	1	-10
CCC(CO)Oc1cc(NC(=O)c2ccccc2F)c2ncn(C(C)C)c2c1 (stereo unspecified)	-2	92*	-30	2	4
SMILES	LMPTP block	SUMO1-SIM PPI	DNMT1 inh	STEP inh	Scp-1 inhibitor
FC(F)(F)Oc1ccccc1C(c1nnnn1C1CCCC1)N1CCN(C/C=C/c2ccccc2)CC1 (stereo unspecified)	2	2	-6	0	x
Nc1ccc(N)c(C(=O)O)c1	81*	105*	117*	96*	96*
Cc1ccsc1C=Nc1ccc(O)cc1	33	68*	89*	23	-7
CCNc1ccc2noc3c2c1C(=O)c1ccccc1-3	-15	-12	63*	-321	12
COc1cccc(C(=O)N/N=C(\C)c2ccc(NC(=O)Cc3ccccc3)cc2)c1OC	-2	-2	2	-2	-8
Cn1nc(-c2ccccc2)nc1-c1ccccc1	-1	0	2	-2	-3
O=C(O)CN1C(=O)/C(=C\c2cn(-c3ccccc3)nc2-c2ccccc2)SC1=S	2	-6	-3	9	22
CC(C)(O)C1Cc2cc(/C=C/C(=O)O)c(O)cc2O1 (stereo unspecified)	1	-3	22	1	95*
CN(C(=S)NC(=O)c1ccc(Cl)cc1)C1CCCCC1	72*	5	-4	20	70*
CC1=C(C#N)C(=O)NC(=O)/C1=C\c1ccc(-c2ccc(C)cc2[N+](=O)[O-])o1	2	12	4	1	19
COc1cc(N=c2ssnc2Cl)c(OC)cc1Cl	48*!	-7	-4	4	2
O=C(Nc1ccc(C(=O)O)cc1)Nc1ccc([N+](=O)[O-])cc1	0	-25	0	-2	-16
CCc1nn2c(=O)cc(COc3ccc(/C=C4\C(=N)N5N=C(C)SC5=NC4=O)cc3)nc2s1	5	24	59*	2	33
O=C(CCNS(=O)(=O)c1ccc(Br)cc1)NC1CCCCC1	0	1	1	-2	3
CCc1ccc2nc3nc(C)cc(C)c3c(N)c2c1	12	5	18	-3	-2
COc1cc2c(C#N)c(N3CCN(C)CC3)nc(N)c2c(N)n1	3	8	-20	-4	x
CCN(C(=O)CSc1nnc(Nc2ccc(OC)cc2)s1)C1CCS(=O)(=O)C1 (stereo unspecified)	1	49*	11	-3	10
Cc1c(NC(=O)c2nn(C(C)C)c(=O)c3ccccc23)c(=O)n(-c2ccccc2)n1C	-1	-4	-2	-2	x
Cc1cccc(C(=O)NNC(=O)c2ccc(Br)cc2)c1	-1	-2	-1	15	-1
COc1ccc(NC(=O)NCCCN2CCCC2=O)cc1	-2	4	0	0	-1
CCOc1ccc2nc3cc(NCc4ccc(OC)cc4)ccc3c(N)c2c1	19	110*	26	2	-1
CCOc1ccccc1-c1c2cc(O)c(=O)cc-2oc2cc(O)c(O)cc12	66*	-19	+	-310	33
O=C(NN1C(=O)CSC1=S)C(=O)NN1C(=O)CSC1=S	0	40*	58*	8	55*
O=C(CN1C(=O)NC2(CCCC2)C1=O)Nc1cccc(C(F)(F)F)c1	1	3	-1	-2	-5
